Experiment [1] relates to Human immunodeficiency virus 1. The experiment can be described thus: In vitro antiviral activity against HIV-1 in human PBM cells. The format is functional, organism-based. The settings on record: Human immunodeficiency virus 1, PBMC.
A further experiment concerns CCRF-CEM. The experiment can be described thus: In vitro cytotoxicity in CEM cells. Type of experiment: functional, cell-based. The note with it: Homo sapiens.
Another experiment relates to West Nile virus. The experiment in a line: In vitro antiviral activity against West Nile Virus. The format is functional, organism-based. In short, it runs like this: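 Lightly confluent Vero cells in 96-well plates received serial compound dilutions and then 5 CCID50 of the WNV New York isolate, with test samples in triplicate. Cells were scored visually for cytopathic effect 6 days after virus exposure. Neutral red uptake (2-3 h, 37 °C; absorbance 540 and 405 nm) was used to verify the scoring. EC50 was obtained by regression on mean ratings or on percent-of-control absorbance.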

The nature of experiment [2]: In vitro cytotoxicity in PBM cells. The settings on record: Homo sapiens, PBMC. The format is functional, cell-based.
In another experiment the test system is Vero. The experiment can be described thus: In vitro cytotoxicity in vero cells. Type of experiment: functional, cell-based. The settings on record: Chlorocebus sabaeus. In short, it runs like this:
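Uninfected Vero cells were treated with serial compound dilutions, with toxicity controls in duplicate at each concentration, and were scored visually 6 days later. Scoring was confirmed by neutral red uptake (2-3 h, 37 °C; absorbance 540 and 405 nm) expressed as percent of control. IC50 was obtained by regression analysis.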

Experiment [3] relates to Human immunodeficiency virus 1. The experiment in a line: The compound was evaluated for the antiviral activity against HIV-1 in human PBM cells. Type of experiment: functional, organism-based.

Broadly, the EC50 is the concentration giving half of the maximal effect. By IC50 is commonly meant the midpoint of a concentration-inhibition curve. A lower IC50 goes with higher potency. In the case of `O=c1ccn([C@@H]2C=C(CO)[C@@H](O)[C@H]2O)c(=O)[nH]1`, the EC50 in experiment [1] is more than 100 µM; with West Nile virus it was more than 200 µM. Also, the IC50 (in the experiment with CCRF-CEM; in experiment [2]; with Vero) was more than 100 µM in each case.
Consider `Nc1ccn([C@H]2C=C(CO)[C@H](O)[C@@H]2O)c(=O)n1`, for which the EC50 in experiment [1] was 58.9 µM; with West Nile virus, more than 200 µM. Further, the IC50 (in the experiment on CCRF-CEM; in experiment [2]; with Vero) was more than 100 µM throughout.
`Nc1nc(O)c2ncn([C@@H]3C=C(CO)[C@@H](O)[C@H]3O)c2n1`: the values for the EC50 (in experiment [1]; in the experiment with West Nile virus) were more than 100 µM and more than 200 µM, respectively. For the same molecule, the IC50 (with CCRF-CEM; in experiment [2]; in the experiment on Vero) was more than 100 µM throughout.
Consider `OCC1=C[C@H](n2cnc3c(O)ncnc32)[C@@H](O)[C@H]1O`, for which the results for the EC50 (in experiment [1]; with West Nile virus) were more than 100 µM and more than 200 µM, respectively. In addition, the IC50 (with CCRF-CEM; in experiment [2]; in the experiment with Vero) was more than 100 µM throughout.
Consider `Nc1nc(=O)n([C@@H]2C=C(CO)[C@@H](O)[C@H]2O)cc1F`, for which the values for the EC50 (in experiment [1]; with West Nile virus) were 5.34 µM and 15 µM, respectively. Besides, the IC50 stood at 5.34 µM in experiment [3] (Human immunodeficiency virus 1, PBMC); 5.34 µM in experiment [3] (pbm); 51.8 µM in the experiment with CCRF-CEM; 73.7 µM in experiment [2]; 27.4 µM with Vero.
`O=c1[nH]c(=O)n([C@@H]2C=C(CO)[C@@H](O)[C@H]2O)cc1F`: the EC50 in experiment [1] is 93.1 µM; in the experiment with West Nile virus, more than 200 µM. The 50% inhibitory concentration (IC50) (in the experiment with CCRF-CEM; in experiment [2]; with Vero) was more than 100 µM in each case.
Regarding `Nc1ncnc2c1ncn2[C@H]1C=C(CO)[C@H](O)[C@@H]1O`, the EC50 in experiment [1] was more than 100 µM; in the experiment on West Nile virus, more than 200 µM. Besides, the IC50 (in the experiment with CCRF-CEM; in experiment [2]; in the experiment on Vero) was more than 100 µM throughout.
In the case of `Cc1cn([C@@H]2C=C(CO)[C@@H](O)[C@H]2O)c(=O)[nH]c1=O`, the EC50 was more than 100 µM in experiment [1] and more than 200 µM with West Nile virus. The IC50 (in the experiment with CCRF-CEM; in experiment [2]; in the experiment on Vero) was more than 100 µM in each case.
As for `Nc1nc(O)c2ncn([C@H]3C=C(CO)[C@H](O)[C@@H]3O)c2n1`, the values for the EC50 (in experiment [1]; in the experiment on West Nile virus) were more than 100 µM and more than 200 µM, respectively. For the same molecule, the half-maximal inhibitory concentration (IC50) (with CCRF-CEM; in experiment [2]; in the experiment on Vero) was more than 100 µM throughout.
On to `Cc1cn([C@H]2C=C(CO)[C@H](O)[C@@H]2O)c(=O)[nH]c1=O`, for which the EC50 in experiment [1] is more than 100 µM; in the experiment with West Nile virus, more than 200 µM. In addition, the IC50 (in the experiment on CCRF-CEM; in experiment [2]; in the experiment with Vero) was more than 100 µM each time.
Regarding `O=c1[nH]c(=O)n([C@H]2C=C(CO)[C@H](O)[C@@H]2O)cc1F`, the figures for the EC50 (in experiment [1]; in the experiment on West Nile virus) were more than 100 µM and more than 200 µM, respectively. The IC50 (in the experiment on CCRF-CEM; in experiment [2]; with Vero) was more than 100 µM in each case.
Regarding `Nc1nc(=O)n([C@H]2C=C(CO)[C@H](O)[C@@H]2O)cc1F`, the EC50 in experiment [1] was more than 100 µM; in the experiment with West Nile virus, more than 200 µM. Moreover, the IC50 (in the experiment with CCRF-CEM; in experiment [2]; in the experiment on Vero) was more than 100 µM in each case.
As for `O=c1ccn([C@H]2C=C(CO)[C@H](O)[C@@H]2O)c(=O)[nH]1`, the EC50 in experiment [1] was more than 100 µM; in the experiment with West Nile virus, more than 200 µM. The IC50 (in the experiment on CCRF-CEM; in experiment [2]; with Vero) was more than 100 µM throughout.
As to `OCC1=C[C@@H](n2cnc3c(O)ncnc32)[C@H](O)[C@@H]1O`, the EC50 was more than 100 µM in experiment [1] and more than 200 µM with West Nile virus. Besides, the IC50 (in the experiment on CCRF-CEM; in experiment [2]; with Vero) was more than 100 µM each time.
With `Nc1ccn([C@@H]2C=C(CO)[C@@H](O)[C@H]2O)c(=O)n1`, the EC50 in experiment [1] stood at 0.06 µM; in the experiment with West Nile virus, 0.2 µM. Also, the IC50 in the experiment with CCRF-CEM was 0.08 µM; in experiment [2], 6.5 µM; in the experiment with Vero it was 1.95 µM.
`O=c1cnn([C@@H]2O[C@H](CO)[C@@H](O)[C@H]2O)c(=O)[nH]1` [6-AZAURIDINE] yielded an EC50 in the experiment with West Nile virus of 1.2 µM. This molecule also registered an IC50 with Vero of more than 100 µM.
`Nc1ncnc2c1ncn2[C@@H]1C=C(CO)[C@@H](O)[C@H]1O` [NEOPLANOCIN A]: the concentration giving a half-maximal response (EC50) in experiment [1] is 0.1 µM; with West Nile virus it was more than 51 µM. In addition, the IC50 in the experiment with CCRF-CEM amounted to 1.2 µM; in experiment [2], 44.6 µM; in the experiment on Vero it was 3.5 µM.
In turn, `Cc1cn([C@H]2C[C@H](N=[N+]=[N-])[C@@H](CO)O2)c(=O)[nH]c1=O` [ZIDOVUDINE] returned an EC50 in experiment [1] of 0.004 µM. In experiment [2], this molecule came in with an IC50 of more than 100 µM.

The record behind these values is ChEMBL document CHEMBL1134272, “Enantiomeric synthesis of D- and L-cyclopentenyl nucleosides and their antiviral activity against HIV and West Nile virus” (J Med Chem, 2001).
